Activity calls are given as the source filed them. The rule behind the calls is not given here.
Key:
[1] = tested on: MOLM-14; experiment: Induction of apoptosis in human MOLM14 cells assessed as live cells at 1 uM after 48 hrs by Annexin-V FITC/propidium iodide staining based flow cytometry (reference value: 94 to 94.1%); type: functional
In short: (§1)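 MOLM-14 cells treated 48 h at the stated concentrations; doxorubicin as positive control. Stained with Annexin V-FITC and propidium iodide and analysed by flow cytometry (at least 10,000 events). Gated quadrants: Annexin V−/PI− viable, Annexin V+/PI− early apoptotic, Annexin V+/PI+ late apoptotic.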

[2] = tested on: MOLM-14; experiment: Induction of apoptosis in human MOLM14 cells assessed as early apoptotic cells at 1 uM after 48 hrs by Annexin-V FITC/propidium iodide staining based flow cytometry (reference value: 3.6 to 3.7%); type: functional; in short: as §1
[3] = tested on: MOLM-14; experiment: Induction of apoptosis in human MOLM14 cells assessed as late apoptotic cells at 1 uM after 48 hrs by Annexin-V FITC/propidium iodide staining based flow cytometry (reference value: 2.1 to 2.2%); type: functional; in short: as §1
[4] = tested on: MOLM-14; experiment: Induction of apoptosis in human MOLM14 cells assessed as necrotic cells at 1 uM after 48 hrs by Annexin-V FITC/propidium iodide staining based flow cytometry (reference value: 0.1%); type: functional; in short: as §1
[5] = Antiproliferative activity against human MDA-MB-231 cells after 72 hrs by MTT assay; type: functional, cell-based; details: MDA-MB-231, 72 h
[6] = Antiproliferative activity against human HCT116 cells after 72 hrs by MTT assay; type: functional, cell-based; details: HCT-116, 72 h
In short: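 MTT viability after 72 h exposure. Cells seeded at 2500/well and left 24 h before compound addition; DMSO at 0.5% v/v final. MTT added in FBS-free medium for 3 h at 37 °C, formazan dissolved in DMSO, absorbance read at 570 nm. IC50 from a sigmoidal fit of % viability vs log concentration; triplicates on separate occasions using two different stock solutions.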

[7] = Antiproliferative activity against human PC3 cells after 72 hrs by MTT assay; type: functional, cell-based; details: PC-3, 72 h
[8] = Antiproliferative activity against human MCF7 cells after 72 hrs by MTT assay; type: functional, cell-based; details: MCF7, 72 h
[9] = Antiproliferative activity against human HCT116 cells after 48 hrs by CellTiter-Glo assay; type: functional, cell-based; details: HCT-116, 48 h
[10] = Antiproliferative activity against human PC3 cells after 48 hrs by CellTiter-Glo assay; type: functional, cell-based; details: PC-3, 48 h
[11] = Antiproliferative activity against human MCF7 cells after 48 hrs by CellTiter-Glo assay; type: functional, cell-based; details: MCF7, 48 h
[12] = Antiproliferative activity against human HL60 cells; type: functional, cell-based; details: HL-60
[13] = cells; type: functional, cell-based; details: Homo sapiens, HEL 92.1.7, 36 h
[14] = Antiproliferative activity against human Jurkat cells; type: functional, cell-based
[15] = Antiproliferative activity against HEL 92.1.7 cells harboring JAK2 V617F mutant after 48 hrs by CellTiter-Glo assay; type: functional, cell-based; details: Homo sapiens, HEL 92.1.7, 48 h
[16] = Antiproliferative activity against human Jurkat cells after 48 hrs by CellTiter-Glo assay; type: functional, cell-based
[17] = Antiproliferative activity against human KMS-12-BM cells after 48 hrs by CellTiter-Glo assay; type: functional, cell-based
[18] = Antiproliferative activity against human OPM2 cells after 48 hrs by CellTiter-Glo assay; type: functional, cell-based; details: OPM-2, 48 h
In short: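 OPM2 grown in RPMI 1640 with 10% FBS and penicillin/streptomycin at 37 °C, 5% CO2. Treated at 25,000 cells/well in triplicate for 48 h. Viability read by CellTiter-Glo luminescence. IC50 taken from a sigmoidal fit of % viability vs log concentration.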

[19] = Antiproliferative activity against human KG1 cells after 48 hrs by CellTiter-Glo assay; type: functional, cell-based; details: KG-1, 48 h
[20] = Antiproliferative activity against human MOLM14 cells harboring FLT3-ITD mutant after 48 hrs by CellTiter-Glo assay; type: functional, cell-based; details: MOLM-14, 48 h
[21] = Antiproliferative activity against human NKYS cells after 48 hrs by CellTiter-Glo assay; type: functional, cell-based
[22] = Antiproliferative activity against human KHYG cells after 48 hrs by CellTiter-Glo assay; type: functional, cell-based
[23] = Antiproliferative activity against mouse TAMH cells after 24 hrs by CellTiter-Glo assay; type: ADME, cell-based
[24] = target: T1, Tyrosine-protein kinase JAK2 (Homo sapiens, UniProt O60674); experiment: Inhibition of JAK2 in IL-6-stimulated human KMS-12-BM cells assessed as suppression of STAT3 phosphorylation at TY705 residue at 2 uM pretreated for 3 hrs followed by IL-6 stimulation by immunoblot method
T1 sequence (O60674 whole entry): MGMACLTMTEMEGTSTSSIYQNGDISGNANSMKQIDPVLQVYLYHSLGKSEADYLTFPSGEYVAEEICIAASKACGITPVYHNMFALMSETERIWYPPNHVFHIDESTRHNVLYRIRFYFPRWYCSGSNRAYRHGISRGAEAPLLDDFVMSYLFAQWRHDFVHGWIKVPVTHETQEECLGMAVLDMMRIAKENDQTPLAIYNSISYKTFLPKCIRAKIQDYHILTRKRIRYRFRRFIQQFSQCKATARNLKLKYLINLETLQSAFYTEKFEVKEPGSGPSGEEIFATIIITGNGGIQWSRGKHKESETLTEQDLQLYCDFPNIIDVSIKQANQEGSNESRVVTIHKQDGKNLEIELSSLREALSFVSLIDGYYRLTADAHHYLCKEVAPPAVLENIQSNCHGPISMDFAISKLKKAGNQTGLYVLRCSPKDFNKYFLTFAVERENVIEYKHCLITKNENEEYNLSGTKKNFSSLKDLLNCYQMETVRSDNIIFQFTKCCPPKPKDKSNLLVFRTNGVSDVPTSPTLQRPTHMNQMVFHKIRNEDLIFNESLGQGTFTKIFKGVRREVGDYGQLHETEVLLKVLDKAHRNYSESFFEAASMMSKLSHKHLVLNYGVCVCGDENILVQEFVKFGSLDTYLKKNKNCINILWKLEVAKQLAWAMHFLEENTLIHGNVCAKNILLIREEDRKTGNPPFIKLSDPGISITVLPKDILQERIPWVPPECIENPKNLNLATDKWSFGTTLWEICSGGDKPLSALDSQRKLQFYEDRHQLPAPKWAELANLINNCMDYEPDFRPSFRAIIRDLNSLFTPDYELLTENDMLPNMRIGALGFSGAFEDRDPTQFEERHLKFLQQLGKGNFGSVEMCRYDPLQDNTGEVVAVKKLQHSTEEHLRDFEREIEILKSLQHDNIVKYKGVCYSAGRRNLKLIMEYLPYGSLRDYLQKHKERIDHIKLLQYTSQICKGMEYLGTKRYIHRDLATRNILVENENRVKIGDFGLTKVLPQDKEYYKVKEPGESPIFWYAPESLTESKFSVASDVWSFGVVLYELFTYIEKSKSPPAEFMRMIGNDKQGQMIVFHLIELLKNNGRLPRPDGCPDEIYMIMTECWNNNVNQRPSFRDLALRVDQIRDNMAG
In short: (§2)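 KMS-12-BM or MOLM-14 cells pretreated with compound for 3 h, then stimulated with IL-6 (10 ng/mL) for 15 min. Lysates immunoblotted for p-STAT3 (Y705) and re-probed for total STAT3. Reference JAK2 inhibitor used at 2 μM in KMS-12-BM and 0.1 μM in MOLM-14.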

[25] = target: T1, Tyrosine-protein kinase JAK2; experiment: Inhibition of JAK2 in IL-6-stimulated human MOLM14 cells assessed as suppression of STAT3 phosphorylation at TY705 residue at 0.1 uM pretreated for 3 hrs followed by IL-6 stimulation by immunoblot method; type: cell-based; details: MOLM-14; in short: as §2
[26] = tested on: Tyrosine-protein kinase JAK2 (Homo sapiens), O60674 [V617F]; experiment: Induction of JAK2 V617F mutant phosphorylation at Y1007/8 residues in HEL 92.1.7 cells after 1 hr by immunoblot method; type: cell-based
Tyrosine-protein kinase JAK2 (Homo sapiens), O60674 [V617F], sequence (O60674 whole entry V617F): as the sequence (O60674 whole entry) above, with V617F counted along it
In short: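 HEL92.1.7 cells seeded at 5x10^5/mL and treated 1 h at 0, 0.1, 0.5 and 1 μM. Lysed in RIPA with phosphatase/protease inhibitors, run on 10% SDS-PAGE and blotted to PVDF. Probed for acetyl-tubulin, acetyl-H3 (Lys9/Lys14), p-JAK2 (Y1007/1008) and p-STAT5 (Tyr694); membranes re-probed for tubulin, H3, JAK2 and STAT5. Quantified by densitometry.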

Compound `COc1cccc2c1C(=O)c1c(O)c3c(c(O)c1C2=O)C[C@@](O)(C(=O)CO)C[C@@H]3O[C@H]1C[C@H](N)[C@H](O)[C@H](C)O1` [DOXORUBICIN] has an Activity [1] of 0.8%, an Activity [2] of 38.8% and an Activity [3] of 59.9%. It also gave an Activity [4] of 0.4%.
`C1=N/C2=N/c3ccc(OCCN4CCCC4)c(c3)COC/C=C/COCc3cccc(c3)C(=C1)N2` [PACRITINIB] showed an IC50 [5] of 2430 nM, an IC50 [6] of 880 nM and an IC50 [7] of 2410 nM. For the same compound, the IC50 [8] was 290 nM, the IC50 [9] was 1690 nM and the IC50 [10] was 770 nM. For the same compound, the IC50 [11] was 850 nM, the IC50 [12] was 1780 nM and the IC50 [13] was 1170 nM. For the same compound, the IC50 [14] was 1090 nM, the IC50 [15] was 1730 nM and the IC50 [16] was 839 nM. For the same compound, the IC50 [17] was 750 nM, the IC50 [18] was 1210 nM and the IC50 [19] was 1480 nM. The IC50 [20] was 79 nM, the IC50 [21] was 1600 nM and the IC50 [22] was 1240 nM. For the same compound, the IC50 [23] was 3.68 µM, the inhibition [24] was “Active” and the inhibition [25] was “Active”. The Activity [26] was “Active”.

From ChEMBL document CHEMBL3877241 (J Med Chem, 2016)
